In brackets after ≈: the same amount, converted by molar mass. Activity calls are given as the source filed them. The rule behind the calls is not given here.
Columns and labels:
[1] = tested on: Pichia kudriavzevii; experiment: Antifungal activity against Candida krusei ATCC 6258 assessed as decrease in fungal cell growth at 0.78 to 12.5 mg/L incubated for 24 hrs by CLSI broth dilution method; assay type: functional; conditions: ATCC 6258, 24 h
Procedure, shortened: (§1)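 Yeast broth dilution in RPMI 1640 with 2% glucose, compounds in DMSO. Yeasts pre-grown on Sabouraud dextrose agar. Growth read after 35 °C, 24 h.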

[2] = tested on: Klebsiella pneumoniae; experiment: Antibacterial activity against Klebsiella pneumoniae ATCC 13883 measured after 18 hrs by CLSI broth dilution method; assay type: functional; conditions: ATCC 13883, 18 h
Procedure, shortened: (§2)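 Broth MIC in Mueller-Hinton II broth following CLSI, compounds dissolved in DMSO. Strains subcultured twice on tryptic soy agar before testing. Growth read after 35 °C, 18 h.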

[3] = tested on: Meyerozyma guilliermondii; experiment: Antifungal activity against Candida guilliermondii IBA 155 assessed as diameter of zone inhibition incubated for 24 hrs by CLSI disc diffusion method; assay type: functional
Procedure, shortened: (§3)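 Yeast disc diffusion on Mueller-Hinton agar supplemented with 2% glucose and 0.5 mg/L methylene blue. Compounds in DMSO. Yeasts subcultured on Sabouraud dextrose agar before testing. Zones read after 35 °C, 24 h.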

[4] = tested on: Candida tropicalis; experiment: Antifungal activity against Candida tropicalis IBA 171 assessed as diameter of zone inhibition incubated for 24 hrs by CLSI disc diffusion method; assay type: functional; procedure, shortened: as §3
[5] = tested on: Acinetobacter baumannii; experiment: Antibacterial activity against Acinetobacter baumannii ATCC 19606 assessed as fold reduction of MIC in presence of efflux pump inhibitor PAbetaN incubated for 18 hrs by broth microdilution method; assay type: functional
Procedure, shortened: (§4)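 MICs determined with and without PAβN at 50 mg/L in Mueller-Hinton broth containing 1 mM MgSO₄. 2-fold serial dilutions per CLSI. Fold change taken from the paired MICs after 35 °C, 18 h.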

[6] = tested on: Enterococcus faecalis; experiment: Antibacterial activity against Enterococcus faecalis ATCC 29212 assessed as diameter of zone inhibition measured after 18 hrs by CLSI disc diffusion method; assay type: functional
Procedure, shortened: (§5)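 Disc diffusion on Mueller-Hinton II agar. Compounds dissolved in DMSO. Strains stored at -80 °C and subcultured twice on tryptic soy agar before testing. Inhibition zones read after 35 °C, 18 h.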

[7] = tested on: Enterobacter cloacae; experiment: Antibacterial activity against Enterobacter cloacae DSM 6234 assessed as diameter of zone inhibition measured after 18 hrs by CLSI disc diffusion method; assay type: functional; procedure, shortened: as §5
[8] = tested on: Escherichia coli; experiment: Antibacterial activity against Escherichia coli ATCC 25922 assessed as diameter of zone inhibition measured after 18 hrs by CLSI disc diffusion method; assay type: functional; procedure, shortened: as §5
[9] = tested on: Candida albicans; experiment: Antifungal activity against Candida albicans ATCC 90028 assessed as diameter of zone inhibition incubated for 24 hrs by CLSI disc diffusion method; assay type: functional; procedure, shortened: as §3
[10] = tested on: Burkholderia cepacia; experiment: Antibacterial activity against Burkholderia cepacia ATCC 25416 assessed as diameter of zone inhibition measured after 18 hrs by CLSI disc diffusion method; assay type: functional; procedure, shortened: as §5
[11] = tested on: Staphylococcus aureus; experiment: Antibacterial activity against Staphylococcus aureus ATCC 6538P assessed as diameter of zone inhibition measured after 18 hrs by CLSI disc diffusion method; assay type: functional; procedure, shortened: as §5
[12] = tested on: Bordetella bronchiseptica; experiment: Antibacterial activity against Bordetella bronchiseptica ATCC 4617 measured after 18 hrs by CLSI broth dilution method; assay type: functional; conditions: ATCC 4617, 18 h; procedure, shortened: as §2
[13] = tested on: Pseudomonas aeruginosa; experiment: Antibacterial activity against Pseudomonas aeruginosa ATCC 27853 assessed as fold reduction of MIC in presence of efflux pump inhibitor PAbetaN incubated for 18 hrs microdilution method; assay type: functional; procedure, shortened: as §4
[14] = tested on: Klebsiella pneumoniae; conditions: ATCC 13883
[15] = tested on: Bordetella bronchiseptica; experiment: Antibacterial activity against Bordetella bronchiseptica ATCC 4617 assessed as diameter of zone inhibition measured after 18 hrs by CLSI disc diffusion method; assay type: functional; procedure, shortened: as §5
[16] = tested on: Serratia marcescens; experiment: Antibacterial activity against Serratia marcescens ATCC 13880 assessed as fold reduction of MIC in presence of efflux pump inhibitor PAbetaN incubated for 18 hrs by broth microdilution method; assay type: functional; procedure, shortened: as §4
[17] = tested on: Candida parapsilosis; experiment: Antifungal activity against Candida parapsilosis ATCC 22019 assessed as diameter of zone inhibition incubated for 24 hrs by CLSI disc diffusion method; assay type: functional; procedure, shortened: as §3
[18] = tested on: Saccharomyces cerevisiae; experiment: Antifungal activity against Saccharomyces cerevisiae ATCC 9763 diameter of zone inhibition incubated for 24 hrs by CLSI disc diffusion method; assay type: functional
Procedure, shortened: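 Disc-diffusion run on Mueller-Hinton II agar with 2% glucose and 0.5 mg/L methylene blue, using compounds in DMSO. Yeast was precultured on Sabouraud dextrose agar (24–48 h, 30 °C). Zones read after 24 h at 35 °C.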

[19] = tested on: Candida albicans; experiment: Antifungal activity against Candida albicans ATCC 90028 assessed as decrease in fungal cell growth at 0.78 to 12.5 mg/L incubated for 24 hrs by CLSI broth dilution method; assay type: functional; conditions: ATCC 90028, 24 h; procedure, shortened: as §1
[20] = tested on: Escherichia coli; experiment: Antibacterial activity against Escherichia coli ATCC 25922 assessed as fold reduction of MIC in presence of efflux pump inhibitor PAbetaN incubated for 18 hrs by CLSI broth microdilution method; assay type: functional; procedure, shortened: as §4
[21] = tested on: Pseudomonas aeruginosa; experiment: Antibacterial activity against Pseudomonas aeruginosa ATCC 27853 measured after 18 hrs by CLSI broth dilution method; assay type: functional; conditions: ATCC 27853, 18 h; procedure, shortened: as §2
[22] = tested on: Stenotrophomonas maltophilia; experiment: Antibacterial activity against Stenotrophomonas maltophilia ATCC 13637 measured after 18 hrs by CLSI broth dilution method; assay type: functional; conditions: ATCC 13637, 18 h; procedure, shortened: as §2
[23] = tested on: Staphylococcus epidermidis; experiment: Antibacterial activity against Staphylococcus epidermidis ATCC 12228 assessed as diameter of zone inhibition measured after 18 hrs by CLSI disc diffusion method; assay type: functional; procedure, shortened: as §5
[24] = tested on: Enterococcus faecium; experiment: Antibacterial activity against Enterococcus faecium ATCC 6057 assessed as diameter of zone inhibition measured after 18 hrs by CLSI disc diffusion method; assay type: functional; procedure, shortened: as §5
[25] = tested on: Proteus mirabilis; experiment: Antibacterial activity against Proteus mirabilis ATCC 12453 assessed as fold reduction of MIC in presence of efflux pump inhibitor PAbetaN incubated for 18 hrs by broth microdilution method; assay type: functional; procedure, shortened: as §4
[26] = tested on: Enterococcus faecium; experiment: Antibacterial activity against Enterococcus faecium ATCC 6057 measured after 18 hrs by CLSI broth dilution method; assay type: functional; conditions: ATCC 6057, 18 h; procedure, shortened: as §2
[27] = tested on: Burkholderia cepacia; experiment: Antibacterial activity against Burkholderia cepacia ATCC 25416 measured after 18 hrs by CLSI broth dilution method; assay type: functional; conditions: ATCC 25416, 18 h; procedure, shortened: as §2
[28] = tested on: Acinetobacter baumannii; experiment: Antibacterial activity against Acinetobacter baumannii ATCC 19606 measured after 18 hrs by CLSI broth dilution method; assay type: functional; conditions: ATCC 19606, 18 h; procedure, shortened: as §2
[29] = tested on: Pseudomonas aeruginosa; experiment: Antibacterial activity against Pseudomonas aeruginosa ATCC 27853 assessed as diameter of zone inhibition measured after 18 hrs by CLSI disc diffusion method; assay type: functional, organism-based; procedure, shortened: as §5
[30] = tested on: Escherichia coli; experiment: Antibacterial activity against Escherichia coli ATCC 25922 measured after 18 hrs by CLSI broth dilution method; assay type: functional; conditions: ATCC 25922, 18 h; procedure, shortened: as §2
[31] = tested on: Klebsiella pneumoniae; experiment: Antibacterial activity against Klebsiella pneumoniae ATCC 13883 assessed as fold reduction of MIC in presence of efflux pump inhibitor PAbetaN incubated for 18 hrs by broth microdilution method; assay type: functional; procedure, shortened: as §4
[32] = tested on: Staphylococcus aureus; experiment: Antibacterial activity against Staphylococcus aureus ATCC 6538P measured after 18 hrs by CLSI broth dilution method; assay type: functional; procedure, shortened: as §2
[33] = tested on: Acinetobacter baumannii; experiment: Antibacterial activity against Acinetobacter baumannii ATCC 19606 assessed as diameter of zone inhibition measured after 18 hrs by CLSI disc diffusion method; assay type: functional; procedure, shortened: as §5

| Compound | MIC [1] | MIC [2] | diameter of the inhibition zone (DIZ) [3] | diameter of the inhibition zone (DIZ) [4] | fold change (FC) [5] | diameter of the inhibition zone (DIZ) [6] | diameter of the inhibition zone (DIZ) [7] | diameter of the inhibition zone (DIZ) [8] | diameter of the inhibition zone (DIZ) [9] | diameter of the inhibition zone (DIZ) [10] | diameter of the inhibition zone (DIZ) [11] | MIC [12] | fold change (FC) [13] | DIZ [14] | diameter of the inhibition zone (DIZ) [15] | fold change (FC) [16] | diameter of the inhibition zone (DIZ) [17] | diameter of the inhibition zone (DIZ) [18] | MIC [19] | fold change (FC) [20] | also measured |
| --- | --- | --- | --- | --- | --- | --- | --- | --- | --- | --- | --- | --- | --- | --- | --- | --- | --- | --- | --- | --- | --- |
| C[Si]1(C)OB(O)c2cc(F)c(F)cc21 | 50 µg/mL (≈ 234 µM) | > 400 µg/mL | 30 mm | 13 mm | 8 | inactive | inactive | inactive | 16 mm | inactive | 34 mm | 400 µg/mL (≈ 1870 µM) | 8 | inactive | inactive | 4 | 18 mm | 57 mm | 50 µg/mL (≈ 234 µM) | 32 | MIC [21]: > 400 µg/mL; MIC [22]: 400 µg/mL (≈ 1870 µM); diameter of the inhibition zone (DIZ) [23]: 28 mm; diameter of the inhibition zone (DIZ) [24]: inactive; fold change (FC) [25]: 2; MIC [26]: 200 µg/mL (≈ 934 µM); MIC [27]: > 400 µg/mL; MIC [28]: > 400 µg/mL; diameter of the inhibition zone (DIZ) [29]: inactive; MIC [30]: > 400 µg/mL; fold change (FC) [31]: 4; MIC [32]: 50 µg/mL (≈ 234 µM); diameter of the inhibition zone (DIZ) [33]: inactive |
| C[Si]1(C)OB(O)c2ccc(B(O)O)cc21 | 400 µg/mL (≈ 1800 µM) | > 400 µg/mL | inactive | inactive | 2 | inactive | inactive | inactive | inactive | inactive | 14 mm | > 400 µg/mL | 2 | inactive | inactive | 2 | inactive | inactive | 400 µg/mL (≈ 1800 µM) | 8 | MIC [21]: > 400 µg/mL; MIC [22]: 400 µg/mL (≈ 1800 µM); diameter of the inhibition zone (DIZ) [23]: 32 mm; diameter of the inhibition zone (DIZ) [24]: 12 mm; fold change (FC) [25]: 4; MIC [26]: 200 µg/mL (≈ 901 µM); MIC [27]: > 400 µg/mL; MIC [28]: > 400 µg/mL; diameter of the inhibition zone (DIZ) [29]: inactive; MIC [30]: > 400 µg/mL; fold change (FC) [31]: 4; MIC [32]: 200 µg/mL (≈ 901 µM); diameter of the inhibition zone (DIZ) [33]: inactive |
| C[Si]1(C)OB(O)c2cc(F)c(CO)c(F)c21 | 400 µg/mL (≈ 1640 µM) | > 400 µg/mL | inactive | inactive | 2 | inactive | inactive | inactive | inactive | inactive | 17 mm | > 400 µg/mL | 4 | inactive | inactive | 4 | inactive | inactive | > 400 µg/mL | 4 | MIC [21]: > 400 µg/mL; MIC [22]: 200 µg/mL (≈ 819 µM); diameter of the inhibition zone (DIZ) [23]: 19 mm; diameter of the inhibition zone (DIZ) [24]: inactive; fold change (FC) [25]: 4; MIC [26]: > 400 µg/mL; MIC [27]: > 400 µg/mL; MIC [28]: 400 µg/mL (≈ 1640 µM); diameter of the inhibition zone (DIZ) [29]: inactive; MIC [30]: > 400 µg/mL; fold change (FC) [31]: 2; MIC [32]: 200 µg/mL (≈ 819 µM); diameter of the inhibition zone (DIZ) [33]: inactive |

Reference: ChEMBL document CHEMBL4346672, “Antimicrobial and KPC/AmpC inhibitory activity of functionalized benzosiloxaboroles” (Eur J Med Chem, 2019)
